Laboratory results: ChEMBL document CHEMBL4184148 (Bioorg Med Chem Lett, 2017)

Key:
[1] = tested on: Tyrosine-protein kinase ABL1 (Homo sapiens), P00519 [F317L]; assay: Binding affinity to human phosphorylated ABL1 F317L mutant (S229 to K512 residues) expressed in HEK293 cells at 1 uM by Kinomescan method relative to control; format: cell-based
[2] = tested on: Tyrosine-protein kinase ABL1 (Homo sapiens), P00519 [Y253F]; assay: Binding affinity to human phosphorylated ABL1 Y253F mutant (S229 to K512 residues) expressed in HEK293 cells at 1 uM by Kinomescan method relative to control; format: cell-based
[3] = molecular target: Atypical kinase COQ8B, mitochondrial (Homo sapiens) (UniProt Q96D53); assay: Binding affinity to wild-type human full length ADCK4 (M1 to S544 residues) expressed in Escherichia coli BL21 at 1 uM by Kinomescan method relative to control
[4] = tested on: ALK tyrosine kinase receptor (Homo sapiens), Q9UM73 [C1156Y]; assay: Binding affinity to wild-type human partial length ALK C1156Y mutant (I1088 to E1409 residues) expressed in HEK293 cells at 1 uM by Kinomescan method relative to control; format: cell-based
[5] = molecular target: Cyclin-dependent kinase 7 (Homo sapiens) (UniProt P50613); assay: Binding affinity to wild-type human full length CDK7 (M1 to L344 residues) expressed in HEK293 cells at 1 uM by Kinomescan method relative to control; format: cell-based
Outline: (§1)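 Run as one kinome-wide competition binding panel with each compound at a single fixed concentration. Results were plotted as a kinome-wide selectivity map.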

[6] = molecular target: Casein kinase I isoform alpha-like (Homo sapiens) (UniProt Q8N752); assay: Binding affinity to wild-type human full length CSNK1A1L (M1 to N337 residues) expressed in Escherichia coli BL21 at 1 uM by Kinomescan method relative to control; outline: as §1
[7] = molecular target: Dual specificity tyrosine-phosphorylation-regulated kinase 1A (Homo sapiens) (UniProt Q13627); assay: Binding affinity to wild-type human partial length DYRK1A (H129 to S509 residues) expressed in HEK293 cells at 1 uM by Kinomescan method relative to control; format: cell-based
[8] = tested on: Epidermal growth factor receptor (Homo sapiens), P00533 [UNDEFINED MUTATION]; assay: Binding affinity to human partial length EGFR L747-E749del/A750P mutant expressed in Escherichia coli BL21 at 1 uM by Kinomescan method relative to control
[9] = tested on: Epidermal growth factor receptor (Homo sapiens), P00533 [UNDEFINED MUTATION]; assay: Binding affinity to human partial length EGFR L747-S752del/P753S mutant expressed in Escherichia coli BL21 at 1 uM by Kinomescan method relative to control
[10] = molecular target: Epidermal growth factor receptor (Homo sapiens) (UniProt P00533); assay: Binding affinity to human partial length EGFR S752-I759del mutant expressed in Escherichia coli BL21 at 1 uM by Kinomescan method relative to control
[11] = tested on: Epidermal growth factor receptor (Homo sapiens), P00533 [T790M]; assay: Binding affinity to human partial length EGFR T790M mutant (R669 to G1022 residues) expressed in HEK293 cells at 1 uM by Kinomescan method relative to control; format: cell-based
[12] = molecular target: Tyrosine-protein kinase HCK (Homo sapiens) (UniProt P08631); assay: Binding affinity to wild-type human full length HCK (M22 to P526 residues) expressed in Escherichia coli BL21 at 1 uM by Kinomescan method relative to control; outline: as §1
[13] = molecular target: Serine/threonine-protein kinase MAK (Homo sapiens) (UniProt P20794); assay: Binding affinity to wild-type human partial length MAK (M1 to P314 residues) expressed in Escherichia coli BL21 at 1 uM by Kinomescan method relative to control
[14] = molecular target: Serine/threonine-protein kinase Nek10 (Homo sapiens) (UniProt Q6ZWH5); assay: Binding affinity to wild-type human partial length NEK10 (L488 to R809 residues) expressed in HEK293 cells at 1 uM by Kinomescan method relative to control; format: cell-based
[15] = molecular target: Serine/threonine-protein kinase Nek3 (Homo sapiens) (UniProt P51956); assay: Binding affinity to wild-type human full length NEK3 (M1 to R506 residues) expressed in HEK293 cells at 1 uM by Kinomescan method relative to control; format: cell-based
Outline: (§2)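 Kinome-wide competition binding panel run by an outside provider, with each compound tested at a single concentration. Activity is read against the kinase panel.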

[16] = molecular target: Serine/threonine-protein kinase PAK 5 (Homo sapiens) (UniProt Q9P286); assay: Binding affinity to wild-type human partial length PAK7 (Y400 to H719 residues) expressed in Escherichia coli BL21 at 1 uM by Kinomescan method relative to control
[17] = molecular target: Serine/threonine-protein kinase pim-1 (Homo sapiens) (UniProt P11309); assay: Binding affinity to wild-type human partial length PIM1 (A15 to K313 residues) expressed in Escherichia coli BL21 at 1 uM by Kinomescan method relative to control
[18] = molecular target: Protein kinase C theta type (Homo sapiens) (UniProt Q04759); assay: Binding affinity to wild-type human partial length PRKCQ (L350 to S706 residues) expressed in Escherichia coli BL21 at 1 uM by Kinomescan method relative to control
[19] = molecular target: Serine/threonine-protein kinase RIO3 (Homo sapiens) (UniProt O14730); assay: Binding affinity to wild-type human full length RIOK3 (M1 to E519 residues) expressed in Escherichia coli BL21 at 1 uM by Kinomescan method relative to control; outline: as §2
[20] = molecular target: Ribosomal protein S6 kinase alpha-5 (Homo sapiens) (UniProt O75582); assay: Binding affinity to wild-type human partial length C-terminal RPS6KA5 kinase domain 2 (V390 to T718 residues) expressed in Escherichia coli BL21 at 1 uM by Kinomescan method relative to control
[21] = molecular target: Serine/threonine-protein kinase Sgk2 (Homo sapiens) (UniProt Q9HBY8); assay: Binding affinity to wild-type human partial length SGK2 (L54 to C427 residues) expressed in HEK293 cells at 1 uM by Kinomescan method relative to control; format: cell-based
[22] = molecular target: Mitogen-activated protein kinase kinase kinase 7 (Homo sapiens) (UniProt O43318); assay: Binding affinity to wild-type human partial length TAK1 (M1 to Q303 residues) expressed in HEK293 cells at 1 uM by Kinomescan method relative to control; format: cell-based
[23] = molecular target: Activated CDC42 kinase 1 (Homo sapiens) (UniProt Q07912); assay: Binding affinity to wild-type human partial length TNK2 (S159 to D474 residues) expressed in Escherichia coli BL21 at 1 uM by Kinomescan method relative to control
[24] = molecular target: Serine/threonine-protein kinase WNK2 (Homo sapiens) (UniProt Q9Y3S1); assay: Binding affinity to wild-type human partial length WNK2 (V47 to D482 residues) expressed in HEK293 cells at 1 uM by Kinomescan method relative to control; format: cell-based
[25] = molecular target: Serine/threonine-protein kinase 32A (Homo sapiens) (UniProt Q8WU08); assay: Binding affinity to wild-type human full length YANK1 (M1 to L396 residues) expressed in HEK293 cells at 1 uM by Kinomescan method relative to control; format: cell-based; outline: as §2

SMILES | Activity [1] [%] | Activity [2] [%] | Activity [3] [%] | Activity [4] [%] | Activity [5] [%] | Activity [6] [%] | Activity [7] [%] | Activity [8] [%] | Activity [9] [%] | Activity [10] [%] | Activity [11] [%] | Activity [12] [%] | Activity [13] [%] | Activity [14] [%] | Activity [15] [%] | Activity [16] [%] | Activity [17] [%] | Activity [18] [%] | Activity [19] [%] | Activity [20] [%] | also measured
CCC(=O)Nc1ccc(C(=O)Nc2ccc(Nc3ncc4c(n3)N(C)c3ccc(C)cc3C(=O)N4C)cc2)cc1 | 100 | 3.5 | 100 | 100 | 66 | 97 | 73 | 48 | 87 | 90 | 78 | 74 | 100 | 85 | 70 | 97 | 85 | 99 | 84 | 82 | Activity [21]: 70%; Activity [22]: 66%; Activity [23]: 86%; Activity [24]: 94%; Activity [25]: 82%
C=CC(=O)Nc1ccc(C(=O)Nc2ccc(Nc3ncc4c(n3)N(C)c3ccc(C)cc3C(=O)N4C)cc2)cc1 | 92 | 100 | 100 | 94 | 80 | 95 | 96 | 76 | 99 | 96 | 79 | 100 | 78 | 85 | 84 | 100 | 88 | 96 | 75 | 100 | Activity [21]: 100%; Activity [22]: 96%; Activity [23]: 96%; Activity [24]: 86%; Activity [25]: 100%
